For one experiment, the target named is Cannabinoid receptor 1 (Homo sapiens, UniProt P21554). The experiment is described as follows: Antagonist activity at human CB1R expressed in CHO cell membranes preincubated for 30 mins followed by GTPgammaS addition and measured after 90 mins by [35S]GTPgammaS assay. It counts as functional, Membrane. The method, boiled down: (§1)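 In-house CHO membranes expressing hCB1 or hCB2 (10 µg) in 50 mM Tris-HCl, 3 mM MgCl2, 0.2 mM EDTA, 100 mM NaCl, 0.5% fatty-acid-free BSA, pH 7.4, with 10 μM GDP and 0.1 nM [35S]GTPγS. Incubated 90 min at 30 °C; antagonist pre-incubated 30 min. Nonspecific binding with 10 μM GTPγS; bound label by filtration and counting; ≥3 experiments in triplicate.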
Chain of Cannabinoid receptor 1 (P21554 whole entry): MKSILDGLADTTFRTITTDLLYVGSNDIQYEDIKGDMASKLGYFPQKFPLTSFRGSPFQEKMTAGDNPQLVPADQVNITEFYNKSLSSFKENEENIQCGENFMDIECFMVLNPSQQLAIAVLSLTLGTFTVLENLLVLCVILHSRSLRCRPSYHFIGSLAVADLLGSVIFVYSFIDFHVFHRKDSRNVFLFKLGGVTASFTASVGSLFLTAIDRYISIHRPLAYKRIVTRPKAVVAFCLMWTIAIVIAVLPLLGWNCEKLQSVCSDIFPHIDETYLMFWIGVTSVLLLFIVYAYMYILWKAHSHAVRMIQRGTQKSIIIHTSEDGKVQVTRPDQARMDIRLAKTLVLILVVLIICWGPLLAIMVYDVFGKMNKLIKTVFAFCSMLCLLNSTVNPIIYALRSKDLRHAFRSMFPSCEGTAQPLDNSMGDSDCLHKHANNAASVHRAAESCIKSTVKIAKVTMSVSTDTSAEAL

For a further experiment, the species on record is Homo sapiens. The experiment is described as follows: Selectivity index, ratio of Ki for human CB1R expressed in CHO cell membranes to Ki for human CB2R expressed in CHO cell membranes. It counts as cell-based.
Experiment [1] deals with T1, Cannabinoid receptor 2 (Homo sapiens, UniProt P34972). Description: Competitive antagonist activity at human CB2R expressed in CHO cell membranes assessed as N-cycloheptyl-1,2-dihydro-5-bromo-1-(4-fluoro benzyl)-6-methyl-2-oxo-pyridine-3-carboxamide Emax at 100 nM preincubated with compound for 30 mins followed by GTPgammaS addition and measured after 90 mins by [35S]GTPgammaS assay (reference value: 210%). It counts as functional. Conditions: Membrane, filed as antagonist, time 120.0 min.
T1 sequence (P34972 whole entry): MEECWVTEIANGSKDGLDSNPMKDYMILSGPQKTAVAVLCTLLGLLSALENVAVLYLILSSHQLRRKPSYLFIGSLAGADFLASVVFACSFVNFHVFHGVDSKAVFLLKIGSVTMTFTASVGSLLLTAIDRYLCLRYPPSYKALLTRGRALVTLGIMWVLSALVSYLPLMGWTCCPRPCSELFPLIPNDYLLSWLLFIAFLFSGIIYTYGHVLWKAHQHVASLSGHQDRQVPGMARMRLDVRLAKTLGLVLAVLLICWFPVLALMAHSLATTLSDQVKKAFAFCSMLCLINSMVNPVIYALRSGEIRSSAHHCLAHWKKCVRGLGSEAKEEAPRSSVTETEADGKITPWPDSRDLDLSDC

Experiment [2] has as its target T1, Cannabinoid receptor 2. Description: Competitive antagonist activity at human CB2R expressed in CHO cell membranes assessed as N-cycloheptyl-1,2-dihydro-5-bromo-1-(4-fluoro benzyl)-6-methyl-2-oxo-pyridine-3-carboxamide Emax at 1000 nM preincubated with compound for 30 mins followed by GTPgammaS addition and measured after 90 mins by [35S]GTPgammaS assay (reference value: 210%). It counts as functional. Conditions: Membrane, filed as antagonist, time 120.0 min. In short, it runs like this:
(§2)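 hCB2 CHO membranes in GTPγS buffer (10 μM GDP, 0.1 nM [35S]GTPγS, pH 7.4) pre-incubated 30 min with antagonist at 300 nM or 1 µM, then agonist or inverse agonist concentration series, 90 min at 30 °C. EC50 and Emax reported with 95% CI; Schild analysis; controls CP55,940 100 nM and AM630 1 μM; ≥3 experiments in triplicate.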

In experiment [3] the target is T1, Cannabinoid receptor 2. Description: Non-competitive antagonist activity at human CB2R expressed in CHO cell membranes assessed as N-cycloheptyl-1,2-dihydro-1-(4-fluorobenzyl)-6-methyl-2-oxo-5-phenyl-pyridine-3-carboxamide Emax at 100 nM preincubated with compound for 30 mins followed by GTPgammaS addition and measured after 90 mins by [35S]GTPgammaS assay (reference value: -49.9%). It counts as functional. Conditions: Membrane, filed as antagonist, time 120.0 min. The method, boiled down:
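hCB2 membranes from stably transfected CHO cells (10 µg) pre-incubated 30 min with antagonist, then an inverse-agonist concentration series added. Buffer: 50 mM Tris-HCl, 3 mM MgCl2, 0.2 mM EDTA, 100 mM NaCl, 0.5% fatty-acid-free BSA, pH 7.4, with 10 µM GDP and 0.1 nM [35S]GTPγS. Incubated 90 min at 30 °C, then filtered. Non-specific binding measured with 10 µM GTPγS. Emax given with 95% CI; at least 3 experiments, each in triplicate.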

Experiment [4] has as its target T1, Cannabinoid receptor 2. The experiment is described as follows: Competitive antagonist activity at human CB2R expressed in CHO cell membranes assessed as rightward shift of N-cycloheptyl-1,2-dihydro-5-bromo-1-(4-fluoro benzyl)-6-methyl-2-oxo-pyridine-3-carboxamide-induced GTPgammaS binding by measuring fold change in N-cycloheptyl-1,2-dihydro-5-bromo-1-(4-fluoro benzyl)-6-methyl-2-oxo-pyridine-3-carboxamide EC50 at 1000 nM preincubated with compound for 30 mins followed by GTPgammaS addition and measured after 90 mins by [35S]GTPgammaS assay. It counts as functional. Particulars: Membrane, time 120.0 min. The method, boiled down: as §2

Experiment [5] deals with T1, Cannabinoid receptor 2. Description: Agonist activity at human CB2R expressed in CHO cell membranes after 90 mins by [35S]GTPgammaS assay. It counts as functional, Membrane. In short, it runs like this: as §1
Experiment [6] has as its target Cannabinoid receptor 2 (Mus musculus) (UniProt P47936). Description: Agonist activity at CB2R in LPS induced mouse BV2 cells assessed as reduction in IL-1beta secretion at 10 uM preincubated with CB2R antagonist, SR144528 for 15 mins followed by compound additon for 30 mins after LPS stimulation for 4 hrs by ELISA. It counts as cell-based. Particulars: BV-2, time 270.0 min. The method, boiled down:
(§3)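 BV-2 murine microglia grown in high-glucose DMEM with 10% FBS. Treatments in FBS-free medium: test agonist 10 μM for 30 min, then LPS 5 μg/ml for 4 h; SR144528 10 μM given 15 min before agonist. DMSO ≤0.1% final. Medium spun 10 min at 1000×g; IL-1β, IL-6, IL-10 quantified by ELISA; three independent experiments in duplicate.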

For experiment [7] the target is unchanged. Description: Agonist activity at CB2R in LPS induced mouse BV2 cells assessed as reduction in IL-6 secretion at 10 uM preincubated with CB2R antagonist, SR144528 for 15 mins followed by compound additon for 30 mins after LPS stimulation for 4 hrs by ELISA. It counts as cell-based. Particulars: BV-2, time 270.0 min. In short, it runs like this:
as §3

In experiment [8] the test system is Mus musculus. The experiment is described as follows: Antiinflammatory activity in MOG (35 to 55 residues)/pertussis toxin-induced experimental autoimmune encephalomyelitis C57BL/6J mouse model assessed as improvement in late stage disease severity at 10 mg/kg, ip dosed once daily for 20 days starting from day 10 to 16 post immunization and measured at day 10 to 19 post treatment. Conditions: time 10-19 day. It counts as functional, organism-based. In short, it runs like this:
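Active EAE in mice: 200 µg MOG35-55 in CFA (4 mg/ml M. tuberculosis) s.c. at hips and tail root, plus pertussis toxin 300 ng i.p. after immunization and 48 h later. Daily i.p. dosing (DMSO vehicle) for 20 days from each mouse's onset (day 10–16); onset = day 1. Daily clinical score; multiple t-tests with Holm-Sidak.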

For experiment [9], the system named is Mus musculus. The experiment is described as follows: Antinociceptive activity in CD-1 albino mouse model of oxaliplatin-induced neuropathic pain assessed as decrease in pain-related behaviour by measuring efficacy onset and time duration at 5 to 50 mg/kg, po treated on day 15 post oxaliplatin treatment and measured after 15 to 75 mins post dose by cold plate test. It counts as functional. Conditions: dose 5-50 mg/kg; time 15-75 min. The method, boiled down:
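Male CD-1 mice (22-25 g) given oxaliplatin 2.4 mg/kg i.p. in 5% glucose on days 1-2, 5-9, 12-14; tested day 15. Compound in 1% carboxymethylcellulose orally at 5, 10, 20, 50 mg/kg. Cold plate licking latency at 15, 30, 45, 60, 75 min post dose. Selective CB1R and CB2R antagonists co-tested. 16 mice per treatment across 2 sessions; one-way ANOVA with Bonferroni.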

Active and inactive are the calls of the source. No cut-off for these calls is given here.

Chain of Cannabinoid receptor 2 (Mus musculus) (P47936 whole entry): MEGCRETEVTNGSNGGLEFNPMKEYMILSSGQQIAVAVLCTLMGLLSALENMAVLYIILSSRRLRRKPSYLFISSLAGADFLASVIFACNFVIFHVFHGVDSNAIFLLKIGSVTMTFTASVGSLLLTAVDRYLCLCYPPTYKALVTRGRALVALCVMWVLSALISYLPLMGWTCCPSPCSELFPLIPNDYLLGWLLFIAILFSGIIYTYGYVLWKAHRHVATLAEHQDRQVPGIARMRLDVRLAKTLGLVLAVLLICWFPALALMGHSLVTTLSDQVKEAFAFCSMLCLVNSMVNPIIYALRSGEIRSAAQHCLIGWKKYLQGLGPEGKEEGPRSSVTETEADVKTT

In turn, `COc1ccc(-c2cc(C(=O)NC3CCCCCC3)c(=O)n(Cc3ccc(F)cc3)c2C)cc1` had a half-maximal effective concentration (EC50) at Cannabinoid receptor 1 of 270 nM. Moreover, the Ratio Ki in the experiment filed under Homo sapiens was determined as 0.37. For the same compound, the results for the Emax at Cannabinoid receptor 2 [1], on Cannabinoid receptor 2 [2] and at Cannabinoid receptor 2 [3] were 219%, 208% and -36.3%, respectively. In addition, at Cannabinoid receptor 2 [4], the fold change (FC) was found to be 70.

`Cc1c(Br)cc(C(=O)NC2CCCCCC2)c(=O)n1Cc1ccc(F)cc1` came in with an EC50 on Cannabinoid receptor 2 [5] of 11.6 nM. Further, the outcome in experiment [6] and in experiment [7] was inactive. For the same compound, the outcome with Mus musculus [8] was Active. Besides, in the experiment on Mus musculus [9], the Time is 15 min.
